The list is not random: actives were taken first. Their share in the collection is about 1.3%.
proCasp7 act: activates human procaspase-7, counter-screen for procaspase-3 activators; P55210; recombinant procaspase-7, Ac-DEVD-pNA absorbance 405 nm; D23A/D198A/D206A triple mutant, cannot self-cleave; scale: DMSO 0, 5 µM enzyme 100; activation, % at 8.5 µM; actives 0.093% (n = 330,000);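 active means percent activation above the screen-wide mean plus 3 SD, cut at about 25% in these data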
Target sequence (P55210 whole entry D23A/D198A/D206A): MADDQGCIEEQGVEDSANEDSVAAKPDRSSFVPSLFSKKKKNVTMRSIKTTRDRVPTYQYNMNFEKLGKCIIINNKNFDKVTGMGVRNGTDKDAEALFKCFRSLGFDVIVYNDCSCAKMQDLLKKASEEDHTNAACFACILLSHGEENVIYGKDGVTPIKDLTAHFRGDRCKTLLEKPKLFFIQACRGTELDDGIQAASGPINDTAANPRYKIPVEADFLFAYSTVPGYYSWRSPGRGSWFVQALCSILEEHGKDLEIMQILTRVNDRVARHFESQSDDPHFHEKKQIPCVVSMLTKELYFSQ
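signal = Epi-absorbance of released pNA at 405 nm, two timepoints | assay system = Uncleavable procaspase-7 mutant enzyme | reagent = Ac-DEVD-pNA substrate, 400 µM as added | times = 1 h enzyme–compound preincubation and 2 h substrate reaction, both 25 °C | benchmarks = low DMSO alone, high DMSO plus 5 µM PC-7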
CHT block: human CHT choline transport inhibition | B-score at 10 µM | actives 0.86% (n = 310,000) | CHT-expressing cells, membrane potential dye, choline response; hits give low values | AID 488975 | Q9GZV3;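 active means B-score over 3 SD under the library average, and starting fluorescence ratio not unusually high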;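 further: choline stimulus applied at its EC90 after an EC20 pre-addition; B-score computed on integrated fluorescence ratio after choline addition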
CHT allo act: allosteric activators of human choline transporter CHT | AID 488977 | B-score at 10 µM | Q9GZV3 | actives 0.49% (n = 310,000) | CHT-expressing cells, membrane potential dye, choline EC20; hits give high values; LV-AA mutant CHT in HEK293 cells;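 active means initial fluorescence not abnormally high and integrated response B-score, plate-corrected, over 3 SD above library mean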
procasp3 activ: activators of human procaspase-3 | P42574 | recombinant procaspase-3 D3A, Ac-DEVD-pNA absorbance 405 nm | activation, % at 8.5 µM | actives 0.11% (n = 330,000) | AID 463141;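 active means activation above the mean of all tested compounds plus 3 SD, cut at about 21% in these data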;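 further: 0% = DMSO alone and 100% = DMSO wells spiked with extra 5 µM PC-3 D3A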
Target sequence (P42574 whole entry D9A/D28A/D175A): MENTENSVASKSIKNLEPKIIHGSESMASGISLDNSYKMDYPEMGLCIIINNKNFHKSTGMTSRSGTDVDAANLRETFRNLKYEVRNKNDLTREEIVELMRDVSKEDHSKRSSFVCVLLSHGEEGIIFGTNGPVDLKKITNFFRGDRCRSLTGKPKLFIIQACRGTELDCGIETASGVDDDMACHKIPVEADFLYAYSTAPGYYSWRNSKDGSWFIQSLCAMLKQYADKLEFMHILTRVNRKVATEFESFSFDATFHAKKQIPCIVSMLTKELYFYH
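assay system = Procaspase-3 D3A mutant | signal = absorbance at 405 nm, 0 and 120 min | times = 1 h preincubation plus 2 h reaction at 25 °C | repeats = single replicate | read-out = % activation between DMSO and enzyme-spiked controls | medium = Zinc-free HEPES saline buffer with Triton X-100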
CHT activ conf: human CHT activation, confirmatory screen; actives 91% (n = 2,500); shares compounds with CHT allo act; AID 504833; CHT-expressing cells, membrane potential dye fluorescence (FDSS); % of choline EC20–EC90 response window; HEK293 expressing CHT LV-AA mutant; choline added at its EC20; activation, % at 10 µM;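 active means primary screen active, with duplicate mean activation above negative control mean plus 3 SD, cut at about 11% in these data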
HEK293 MP dye: CHT activator counter-screen hit in parental HEK293 cells. shares compounds with CHT allo act. membrane potential dye fluorescence (FDSS); measured after EC20 choline addition. ratio readout change at 10 µM, hits read low. actives 62% (n = 2,500). AID 623908;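 active means duplicate-averaged ratio beyond 3 SD from buffer wells, up or down, though filed actives are nearly all decreases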
Numbers without * were called inactive; i = inactive; nt = not tested or not shown.

SMILES	proCasp7 act	CHT block	CHT allo act	procasp3 activ	CHT activ conf	HEK293 MP dye
CC(C)(C)NC(=O)CSc1nnc(-c2ccco2)n1Cc1ccco1	-4	i	i	0	nt	nt
Cc1cc(C)c2c(CN3CCN(C)CC3)cc(=O)oc2c1	9	i	i	-2	46*	-42*
Cc1cccc(-c2cnn(-c3cccc([N+](=O)[O-])c3)c2N)c1	-2	i	i	-6	nt	nt
CCN1CCN(Cc2cc(=O)oc3ccc(C)cc23)CC1	5	i	i	-3	44*	-46*
COc1ccc(C)cc1-n1nnnc1SCC(=O)NC1CC1	0	nt	nt	1	nt	nt
COCC(C)NC(=O)CSc1nc2ccccc2c(=O)n1CCc1ccc(S(N)(=O)=O)cc1 (stereo not given)	4	i	i	-6	nt	nt
Cc1cc(C)c(S(=O)(=O)Nc2cccc3nsnc23)c(C)c1	-22	i	i	-16	nt	nt
Cn1c(-c2cccc([N+](=O)[O-])c2)[n+](C)c2ccccc21	1	i	i	10	nt	nt
CCCCc1c(O)c2ccccc2[nH]c1=O	-3	i	i	5	nt	nt
O=C(CSc1c2c(nc3cc(Cl)ccc13)CCCC2)NCCN1CCOCC1	-2	i	i	-5	nt	nt
O=S(=O)(NCc1c(Cl)cccc1Oc1ccccc1)c1ccc(F)cc1	0	i	i	-4	1	i
O=C(c1ccc(S(=O)(=O)c2cccc(Cl)c2)c([N+](=O)[O-])c1)N1CCN(c2ccccn2)CC1	5	i	8.5*	5	9	i
Cc1ccc(C(C)(O)CS(=O)(=O)Cc2ccccc2Cl)cc1 (stereo not given)	-7	i	i	-3	nt	nt
Cc1ccccc1C1c2[nH]c3ccccc3c2C[C@H]2C(=O)N(c3ccccc3C(=O)NCCCN3CCOCC3)C(=O)N12 (stereo not given in full)	-2	i	i	9	nt	nt
CCOC(=O)C[C@H]1c2ccccc2S(=O)(=O)N1Cc1cc(OC)c(OC)c(OC)c1	2	i	i	4	nt	nt
O=C1c2nc3cc(-c4ccco4)[nH]n3c(=O)c2CN1Cc1ccccc1	4	i	7*	3	30*	-55*
O=C(COc1ccccc1Br)Nc1ccc(S(=O)(=O)N2CCCC2)cc1	-6	nt	nt	4	nt	nt
Cc1cc(N2CCN(c3ccc(F)cc3)CC2)nc2cc(O)ccc12	9	i	i	10	nt	nt
O=S(=O)(c1ccc(-c2n[nH]c(=S)o2)cc1)N1CCCCC1	-14	i	i	-9	nt	nt
CC(=O)c1ccc(N2CCN(C(=O)C3CCCN3S(=O)(=O)c3cccc4nsnc34)CC2)cc1 (stereo not given)	-4	i	i	-2	nt	nt
C[C@H]1CN([C@@H](C)CO)C(=O)c2cc(NC(=O)NC3CCCCC3)ccc2O[C@H]1CN(C)C(=O)Nc1ccc(C(F)(F)F)cc1	4	nt	nt	6	nt	nt
CCc1ccc(Nc2n[n+](-c3ccccc3)c(-c3ccc(SC)cc3)s2)cc1	-8	i	11*	-3	26*	i
c1ccc(-c2nc(NCc3ccco3)c3ccccc3n2)nc1	-2	i	7*	1	42*	-46*
COc1cc(C(=O)N/N=C/c2ccsc2C)cc(OC)c1OC	1	i	i	2	19*	i
CCC(C)N1CCC2(CC1)N=c1c(c3c4c5c(C)c(O)c3c(O)c1=NC(=O)C(C)=CC=C[C@H](C)[C@H](O)[C@@H](C)[C@@H](O)[C@@H](C)[C@H](OC(C)=O)[C@H](C)[C@@H](OC)C=CO[C@@](C)(O5)C4=O)N2 (stereo not given in full)	14	i	i	4	22*	-42*
SMILES	proCasp7 act	CHT block	CHT allo act	procasp3 activ	CHT activ conf	HEK293 MP dye
CCN(CC)CCN(Cc1cc2ccc(C)c(C)c2[nH]c1=O)C(=S)NCc1ccco1	11	i	i	-4	16*	-25*
COc1ccc(C(CC(=O)N2CCCC(C)C2)c2c(OC)cc(OC)c3c(-c4ccccc4)cc(=O)oc23)cc1 (stereo not given)	7	i	i	11	5	i
COc1ccc(C)cc1Nc1n[n+](-c2ccccc2)c(-c2ccc(SC)cc2)s1	-2	i	7.8*	-10	46*	i
Cc1nnc(C)n1/N=C/c1cc2ccccc2nc1Cl	4	i	8.6*	-8	51*	-55*
Cc1ccc(C(C)C)c(OCC(=O)Nc2ccc3c(c2)nc(CCN2CCCCC2)n3C)c1	1	i	i	2	25*	-27*
CCN1CCN(c2c(Cl)cccc2NC(=O)c2ccco2)CC1	4	i	7.6*	4	54*	-33*
COc1cccc(-c2c(C(=O)N/N=C/c3ccoc3)nnn2-c2nonc2N)c1	-7	i	i	-6	nt	nt
CCN(CC)CCNc1nc2c(c(=O)n(C)c(=O)n2C)n1C/C=C(/C)Cl	1	i	i	-3	68*	-42*
O=C(NC1CCN(Cc2ccccc2)CC1)c1cc(-c2ccccn2)nc2ccccc12	10	i	7.8*	-6	48*	-59*
Cc1ccc2nsnc2c1S(=O)(=O)Nc1ccccc1C(=O)O	-3	i	i	8	nt	nt
CCN(CC)CCNc1ccnc2cc(Cl)ccc12	8	i	7.4*	7	51*	-84*
CCOC(=O)n1cc(C(=O)c2ccccc2O)cn1	-1	i	i	2	30*	-38*
CCCC1=NN2C(=N)/C(=C\c3cc(C)n(Cc4ccccc4)c3C)C(=O)N=C2S1	-25	i	i	-44	nt	nt
CC1(C)Cc2c(sc3ncn(N)c(=N)c23)CO1	-12	i	i	-23	nt	nt
Cc1nn2cnc3sc4c(c3c2nc1=O)CCCC4	1	i	6.6*	1	40*	-46*
O=C(C[n+]1cccc2ccccc21)c1ccccc1	-1	i	i	-5	nt	nt
C=CCOCC(O)Cn1c(N2CCCC2)nc2c1c(=O)[nH]c(=O)n2C (stereo not given)	-15	i	i	-4	nt	nt
CC(C)(C)OC(=O)N1Cc2ccccc2C[C@H]1C(=O)NC1CCCC1	nt	i	i	nt	2	i
Cc1c(CCOC(=O)CC23CC4CC(CC(C4)C2)C3)sc[n+]1CC(=O)c1ccc(Br)cc1	10	i	i	7	28*	-25*
CCOC(=O)c1c[nH]c2c(C)cc(C)cc2c1=O	-1	i	8.1*	-5	63*	-37*
N=c1c2c(n(Cc3cccc(Cl)c3)c3c1CCC3)CCCC2	-4	i	8.8*	3	66*	-41*
CCn1c(C)c(C(C)=O)c(N2CCCC2)nc1=S	-11	i	i	9	3	i
COc1ccc(N2CCN(c3cc(C)c4ccc(O)cc4n3)CC2)cc1	4	i	i	-4	nt	nt
CN(C)CCCN1c2ccccc2Sc2ccccc21	2	i	i	-4	nt	nt
Cc1cc(OCc2cc(C(=O)NC(C)c3c(C)nn(C)c3C)no2)cc(C)c1Cl (stereo not given)	2	i	i	-4	nt	nt

Source: PubChem
